Test results as given in ChEMBL document CHEMBL1154042, “2-Oxoamide inhibitors of phospholipase A2 activity and cellular arachidonate release based on dipeptides and pseudodipeptides” (Bioorg Med Chem, 2009).

What was measured:
[1] = system: RAW264.7; experiment: Antiinflammatory activity in mouse RAW264.7 cells assessed as inhibition of Kdo2 lipid-A-stimulated arachidonic acid release at 25 uM for 1 hr; assay type: functional; details: for inhibition at 25 µM: RAW264.7, 1 h
Method in brief: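 RAW 264.7 macrophages plated at 2 × 10^6 cells per well and left to adhere overnight. Preincubated 30 min with 25 μM inhibitor, then stimulated with Kdo2-Lipid A. Supernatants collected 1 h later. AA extracted and measured by HPLC-MS, normalized to pmol AA per million cells via DNA quantitation.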

[2] = molecular target: T1, 85/88 kDa calcium-independent phospholipase A2 (Homo sapiens) (UniProt O60733); experiment: Inhibition of human group-6A iPLA2 at 0.091 mole fraction by mixed micellar assay
T1 sequence (whole entry): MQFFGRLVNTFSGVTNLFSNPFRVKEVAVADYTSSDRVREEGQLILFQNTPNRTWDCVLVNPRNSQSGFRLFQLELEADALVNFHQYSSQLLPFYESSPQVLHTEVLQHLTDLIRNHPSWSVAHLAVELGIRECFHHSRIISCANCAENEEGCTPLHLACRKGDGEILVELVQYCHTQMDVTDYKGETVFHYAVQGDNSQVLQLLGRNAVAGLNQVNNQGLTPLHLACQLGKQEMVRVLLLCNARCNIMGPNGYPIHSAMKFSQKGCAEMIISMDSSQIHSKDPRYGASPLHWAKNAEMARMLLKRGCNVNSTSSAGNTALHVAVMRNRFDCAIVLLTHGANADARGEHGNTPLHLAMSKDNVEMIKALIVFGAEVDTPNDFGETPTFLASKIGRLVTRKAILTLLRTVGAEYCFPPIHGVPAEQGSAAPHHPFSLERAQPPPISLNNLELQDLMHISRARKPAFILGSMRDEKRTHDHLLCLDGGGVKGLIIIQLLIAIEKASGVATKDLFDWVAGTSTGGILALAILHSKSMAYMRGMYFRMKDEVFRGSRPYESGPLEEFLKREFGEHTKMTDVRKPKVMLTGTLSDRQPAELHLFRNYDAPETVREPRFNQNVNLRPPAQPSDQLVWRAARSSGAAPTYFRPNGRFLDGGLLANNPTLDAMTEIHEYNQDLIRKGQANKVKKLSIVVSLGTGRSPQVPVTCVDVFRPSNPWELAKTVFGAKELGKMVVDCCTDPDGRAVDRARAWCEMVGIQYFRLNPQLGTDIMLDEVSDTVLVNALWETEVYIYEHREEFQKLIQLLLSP
Method in brief: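 Modified Dole assay, percent inhibition at 0.091 mole fraction inhibitor. Micelles were either 400 μM Triton X-100, 99 μM DPPC, 1.5 μM 14C-DPPC in 200 mM HEPES pH 7.0, 1 mM ATP, 2 mM DTT, 0.1 mg/ml BSA, or 400 μM Triton X-100, 98.3 μM PAPC, 1.7 μM 14C-PAPC in 100 mM HEPES pH 7.5, 2 mM ATP, 4 mM DTT.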

[3] = system: RAW264.7; experiment: Antiinflammatory activity in mouse RAW264.7 cells assessed as inhibition of Kdo2 lipid-A-stimulated arachidonic acid release after 1 hr; assay type: functional, cell-based; details: RAW264.7, 1 h
Method in brief: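 RAW 264.7 macrophages grown in DMEM with 10% FBS, 2 mM glutamine, penicillin/streptomycin and non-essential amino acids at 37 °C, 5% CO2. Plated at 2 × 10^6 cells per well, adhered overnight. Inhibitor added 30 min before Kdo2-Lipid A, supernatants taken 1 h after stimulation. AA extracted and quantitated by HPLC-MS, normalized to pmol per million cells by DNA quantitation. IC50 = concentration giving half of the maximal inhibition seen.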

[4] = molecular target: T2, Phospholipase A2 group V (Homo sapiens) (UniProt P39877); experiment: Inhibition of human group-5 sPLA2 at 0.091 mole fraction by mixed micellar assay
T2 sequence (whole entry): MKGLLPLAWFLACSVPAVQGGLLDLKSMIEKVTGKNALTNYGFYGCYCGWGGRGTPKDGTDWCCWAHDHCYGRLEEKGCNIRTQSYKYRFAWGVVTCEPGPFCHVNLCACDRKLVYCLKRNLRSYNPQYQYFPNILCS
Method in brief: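 Radiometric modified Dole assay screening at 0.091 mole fraction inhibitor, giving percent inhibition. Mixed micelles of 400 μM Triton X-100, 99 μM DPPC and 1.5 μM 14C-DPPC in 50 mM Tris pH 8.0 with 5 mM CaCl2.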

[5] = molecular target: T3, Cytosolic phospholipase A2 (Homo sapiens) (UniProt P47712); experiment: Inhibition of human group-4A cPLA2 at 0.091 mole fraction by mixed micellar assay
T3 sequence (whole entry): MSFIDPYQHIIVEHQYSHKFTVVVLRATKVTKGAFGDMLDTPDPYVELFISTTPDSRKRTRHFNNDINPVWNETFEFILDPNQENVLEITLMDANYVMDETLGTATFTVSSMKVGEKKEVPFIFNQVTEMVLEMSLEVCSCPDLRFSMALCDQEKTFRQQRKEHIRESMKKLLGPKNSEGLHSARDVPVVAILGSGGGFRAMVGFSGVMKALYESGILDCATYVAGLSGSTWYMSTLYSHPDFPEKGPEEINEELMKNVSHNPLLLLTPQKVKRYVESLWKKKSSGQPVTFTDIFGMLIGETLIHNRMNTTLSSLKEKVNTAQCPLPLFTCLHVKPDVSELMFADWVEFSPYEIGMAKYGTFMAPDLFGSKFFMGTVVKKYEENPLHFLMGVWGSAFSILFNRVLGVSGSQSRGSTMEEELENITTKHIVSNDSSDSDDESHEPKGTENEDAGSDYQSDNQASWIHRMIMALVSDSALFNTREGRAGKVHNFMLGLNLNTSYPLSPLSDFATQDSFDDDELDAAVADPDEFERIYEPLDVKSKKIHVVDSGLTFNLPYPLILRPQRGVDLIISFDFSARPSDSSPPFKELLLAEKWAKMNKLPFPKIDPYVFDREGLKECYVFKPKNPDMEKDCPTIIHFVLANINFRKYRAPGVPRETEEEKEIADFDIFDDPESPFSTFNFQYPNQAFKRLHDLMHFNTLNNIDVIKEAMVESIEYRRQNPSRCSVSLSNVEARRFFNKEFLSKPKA
Method in brief: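 Modified Dole assay, single point at 0.091 mole fraction inhibitor. Mixed micelles: 400 μM Triton X-100, 97 μM PAPC, 1.8 μM 14C-PAPC, 3 μM PIP2. Buffer: 100 mM HEPES pH 7.5, 90 μM CaCl2, 2 mM DTT, 0.1 mg/ml BSA. Percent inhibition reported.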

CCCCCCCCCCCCCC(=O)C(=O)N[C@@H](CCCC)CCCCC(=O)O
Activity [1]: Toxic

CCCCCCCCCCCCCCC(=O)C(=O)NCCCC(=O)OCC
Activity [1]: Toxic

CCCCCCCCCCCCCCC(=O)C(=O)N[C@@H](CCCC)COCC(=O)O
inhibition [2]: < 25% | IC50 [3]: 2 µM | inhibition [4]: < 25% | inhibition [5]: > 90%

CCCCCCCCCCCCCCC(=O)C(=O)N[C@@H](CCCC)COCC(=O)OC(C)(C)C
inhibition [2]: 81% | inhibition [4]: 57% | inhibition [5]: 44%

CCCCCCCCCCCCCCC(=O)C(=O)NCCCC(=O)O
inhibition at 25 µM [1]: 27% | IC50 [3]: 25 µM

CCCCCCCCCCCCCCC(=O)C(=O)NCCCC(=O)N(C)S(=O)(=O)c1ccc(C)cc1
Activity [1]: Toxic

CCCCCCCCCCCCCCC(=O)C(=O)NCC(=O)OC
inhibition at 25 µM [1]: 68%

CCCCCCCCCCCCCCC(=O)C(=O)N[C@@H](CCCC)CCC(=O)OC
Activity [1]: Toxic

CCCCCCCCCCCCCCC(=O)C(=O)N[C@@H](CCCC)CCC(=O)O
inhibition at 25 µM [1]: 30% | IC50 [3]: 25 µM

CCCCCCCCCCCCCCC(=O)C(=O)NCCC(=O)OC(C)(C)C
Activity [1]: Toxic

CCCCCCCCCCCCCCC(=O)C(=O)N[C@H](CCC(=O)O)CC(C)C
inhibition at 25 µM [1]: 6% | IC50 [3]: 25 µM

CCCCCCCCCCCCCCC(=O)C(=O)N[C@H](/C=C/C=C/C(=O)O)CCCC
inhibition at 25 µM [1]: 74%

CCCCCCCCCCCCCCC(=O)C(=O)N[C@@H](CCCC)COCC(=O)OCC
inhibition [2]: > 90% | inhibition [4]: 81% | inhibition [5]: 52%

CCCCCCCCCCCCCCC(=O)C(=O)N[C@@H](CCCC)C(=O)NCC(=O)OC(C)(C)C
inhibition [2]: > 90% | inhibition [4]: 59% | inhibition [5]: 72%

CCCCCCCCCCCCCCC(=O)C(=O)N[C@@H](CCCC)C(=O)NCC(=O)O
inhibition [2]: < 25% | inhibition [4]: < 25% | inhibition [5]: > 90%

CCCCCCCCCCCCCCC(=O)C(=O)N[C@H](/C=C/C(=O)O)CCCC
inhibition at 25 µM [1]: 16% | IC50 [3]: 25 µM

CCCCCCCCCCC(=O)C(=O)N[C@@H](CCCC)C(=O)O
inhibition at 25 µM [1]: 79%

CCCCCCCCCCCCCCC(=O)C(=O)N[C@@H](CCCC)C(=O)NCC(=O)OC
inhibition [2]: > 90% | inhibition [4]: 65% | inhibition [5]: > 90%

CCCCCCCCCCCCCCC(=O)C(=O)N[C@H](C(=O)NCC(=O)OC(C)(C)C)C(C)C
inhibition at 25 µM [1]: 30% | inhibition [2]: > 90% | inhibition [4]: 78% | inhibition [5]: > 90%

CCCCCCCCCCCCCCC(=O)C(=O)N[C@@H](C)CCC(=O)OC(C)(C)C
Activity [1]: Toxic

CCCCCCCCCCCCCCC(=O)C(=O)N[C@H](/C=C/C(=O)OC)CCCC
Activity [1]: Toxic

CCCCCCCCCCCCCCC(=O)C(=O)N[C@H](/C=C/C(=O)OCC)CCCC
inhibition at 25 µM [1]: 11%

CCCCCCCCCCC(=O)C(=O)N[C@@H](CCC(=O)OC)COC(=O)NCCCCCCCC
Activity [1]: Toxic

CCCCCCCCCCCCCCC(=O)C(=O)N[C@@H](CCCC)CCCC(=O)O
inhibition at 25 µM [1]: 30% | IC50 [3]: 7 µM

CCCCCCCCCCCCCCC(=O)C(=O)NCCCC(=O)COCC
inhibition [2]: > 90% | inhibition [5]: > 90%

CCCCCCCCCCCCCCC(=O)C(=O)N[C@H](C(=O)NCC(=O)O)C(C)C
inhibition [2]: < 25% | inhibition [4]: < 25% | inhibition [5]: > 90%

CCCCCCCCCCCCCCC(=O)C(=O)N[C@@H](CCCC)C(=O)NCC(=O)OCC
inhibition [2]: > 90% | inhibition [4]: 63% | inhibition [5]: 73%

CCCCCCCCCCC(=O)C(=O)N[C@@H](CCCC)CCC(=O)O
inhibition at 25 µM [1]: 62% | IC50 [3]: 10 µM

CCCCCCCCCCCCCCC(=O)C(=O)NCCCC(=O)CO
inhibition [2]: < 25% | inhibition [5]: > 90%

CCCCCCCCCCCCCCC(=O)C(=O)N[C@H](C(=O)NCC(=O)OC)C(C)C
inhibition [2]: < 25% | inhibition [4]: < 25% | inhibition [5]: 25%

CCCCCCCCCCCCCCC(=O)C(=O)NCCCCC(=O)OC(C)(C)C
inhibition at 25 µM [1]: 59%
